Compounds with a hit are over-represented: about 2% of the library has one in this group of screens.
XBP1 UPR activ: activators of adaptive XBP1 UPR arm, primary screen, cell-based, CHO-XBP1 luciferase reporter, luminescence, uHTS. IRE1-XBP1 UPR activation; percent of tunicamycin response, DMSO as zero. hit rate 0.33% among 330,000. AID 463104, 2010. activation, % at 20 µM;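 active = versus positive control, 20 µM dose yields 30% or more activation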;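 also: 100% = tunicamycin at 10 µg/mL and 0% = DMSO only wells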
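Signal: luciferase luminescence; Assay system: CHO-XBP1 luciferase reporter cells; Amount: one thousand reporter cells per well; Dosing: 20 µM single concentration, DMSO 1%; Benchmarks: high control tunicamycin 10 µg/mL final, low control DMSO vehicle only; Schedule: 6 h compound exposure at 37 °C, 5% CO2; Evaluation: percent activation relative to tunicamycin reference.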
Bfl-1 A1 inh: caspase 3/7 activation in MEF A1-2A-BIM cells, primary screen, A1 inhibitor project, cell-based, luminescence, HTS | Caspase-Glo 3/7 luminescence, 3 h; percent of clofoctol response, vehicle zero | caspase activation, % (concentration not given with the values) | hit rate 0.066% among 330,000 | AID 2462, 2010;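 active = over half of replicate activation scores above 10%, or exactly half above 10 with the replicate mean above 10; inconclusive = replicate mean below 10 yet half the replicates above 10; inactive = over half of replicates below 10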
MC4R barr agon: MC4R agonists recruiting beta-arrestin, primary screen, cell-based, luminescence, agonist arm of biased-ligand search. AID 540308, 2011. Melanocortin receptor 4 (Homo sapiens), P32245. hit rate 0.98% among 360,000. U2OS MC4R beta-arrestin complementation; percent of melanotan II response, DMSO zero. activation, % at 8.9 µM;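 active = activation above a per-plate cutoff, the mean activation of sample wells on that plate plus 3 SD, cut at about 8% in these data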
Target sequence (P32245 whole entry, looked up): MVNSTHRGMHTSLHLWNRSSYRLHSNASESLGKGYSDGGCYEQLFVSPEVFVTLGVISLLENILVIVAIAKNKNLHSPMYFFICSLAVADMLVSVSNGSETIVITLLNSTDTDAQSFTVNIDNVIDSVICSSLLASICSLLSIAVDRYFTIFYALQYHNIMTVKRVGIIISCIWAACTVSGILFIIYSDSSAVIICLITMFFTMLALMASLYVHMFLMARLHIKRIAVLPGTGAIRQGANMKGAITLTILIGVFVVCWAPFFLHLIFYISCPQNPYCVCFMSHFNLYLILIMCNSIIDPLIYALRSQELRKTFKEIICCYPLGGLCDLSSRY
CHOP UPR activ: activators of apoptotic CHOP UPR arm, primary screen, cell-based, CHO-CHOP luciferase reporter, luminescence, uHTS | UPR activation; percent of tunicamycin response over DMSO baseline | activation, % at 10 µM | hit rate 0.34% among 330,000 | AID 449763, 2010;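 active = at 10 µM dose, activation of 40% or more, normalized to positive control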;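 also: 100% = tunicamycin at 10 µg/mL and 0% = DMSO alone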
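Assay system: CHO-CHOP cells, stable luciferase reporter of PERK-eIF2a-CHOP signalling / Buffer or medium: F12 plus 10% serum / Compound dosing: one dose, 10 µM in 0.5% DMSO / Times: 6 h compound treatment, 37 °C / Technique: luciferase luminescence / Read-out: % reporter activation, DMSO baseline versus tunicamycin full activation / Benchmarks: tunicamycin and DMSO controls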
MC4R antagonist: MC4R antagonists of cAMP signaling, primary screen, cell-based, TR-FRET, antagonist arm of biased-ligand search; Melanocortin receptor 4 (Homo sapiens), P32245; MC4R-expressing cells, MTII-stimulated cAMP, LANCE TR-FRET; inhibition, % at 6.5 µM; hit rate 0.48% among 360,000; AID 540295, 2011;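 active = inhibition above its plate's cutoff, the mean of tested wells on that plate plus 3 SD, cut at about 29% in these data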;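 also: 0% = Melanotan II alone and 100% = Melanotan II plus saturating MCL0020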
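Material: human MC4R-expressing U2OS cells. Probe or stimulus: Melanotan II challenge. Dosing: 6.5 µM single dose. Times: 30-min compound, 1-h challenge, 1-h detection, room temperature. Technique: TR-FRET with Eu-cAMP and labeled anti-cAMP, 671 nm. Replication: singlicate.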
UPR CHOP confirm: activators of apoptotic CHOP UPR arm, confirmation, cell-based, CHO-CHOP luciferase reporter, single concentration; hit rate 64% among 1,000; CHO-CHOP cells, CHOP-luciferase reporter luminescence; percent of tunicamycin response, DMSO as zero; shares compounds with CHOP UPR activ; activation, % at 10 µM; in the data active = activation above about 33%;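 also: 0% = DMSO wells and 100% = tunicamycin 10 µg/mL wells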
Active calls of the source: *; ? = inconclusive; / = no result shown.

SMILES	XBP1 UPR activ	Bfl-1 A1 inh	MC4R barr agon	CHOP UPR activ	MC4R antagonist	UPR CHOP confirm
COC(=O)CC1OCC=C2CN3CCC45C6=CC(=O)C(=O)C([N+](=O)[O-])=C6NC4C1C2CC35 (centres undefined)	/	/	-3	/	0	/
CC1(Oc2cccnc2Cl)CCN(Cc2ccc(OC(F)(F)F)cc2)C1 (centres undefined)	/	/	-1	/	7	/
Cc1ccc(C(=O)Sc2cccccc2=O)cc1	0	-2	-5	112*	-2	17
c1ccc(CN2CCN(c3nc(-c4ccccn4)nc4ccccc34)CC2)cc1	13	0	0	82*	3	4
c1ccc(CCNc2nc(-c3ccccn3)nc3ccccc23)cc1	14	0	0	44*	14	30
CCn1c(-c2ccccc2)c(C(=O)CCl)c2ccccc21	7	0	-2	77*	17	110*
O=[N+]([O-])c1ccccc1CN1CCN(Cc2c[nH]c3ccccc23)CC1	17	0	/	49*	/	21
OC(c1ccc(F)c(F)c1)c1nc(-c2cc(F)cc(F)c2)cs1 (centres undefined)	/	/	5	/	-3	/
Cc1cccc(-c2cc(NCCc3cccnc3)n3nccc3n2)c1	/	/	-2	/	-1	/
O=C(Cn1ncc(Cl)c(Cl)c1=O)c1ccc2c(c1)OCCO2	-3	-3	-2	45*	16	48*
C=CCn1c(SCC(=O)N2CCC(C)CC2)nc2c([nH]c3ccccc32)c1=O	/	/	-2	/	-46	/
CSc1nc(-c2ccc(C)cc2)nc(C(Cl)Cl)n1	12	1	0	52*	4	6
CNC(=O)C(=O)NCC(c1cccs1)S(=O)(=O)c1ccc(C)cc1 (centres undefined)	-3	2	0	0	26	/
COc1cccc(-c2cccc3c2NC(=O)C3(C)Cc2cccc(F)c2)c1 (centres undefined)	/	/	3	/	8	/
Cc1cc(C)nc(SCc2nnc(SCC(=O)Nc3nc(-c4ccccc4)cs3)n2-c2ccccc2)n1	1	-1	-1	2	-2	/
CC1CCCN(c2ccc(C(=O)NCc3ccccc3)cn2)C1 (centres undefined)	19	1	-3	6	-7	/
COc1ccc(C(=O)Nc2nc3ccc(OC)cc3s2)cc1	2	-2	2	7	-4	/
Cc1ccc(NC(=O)c2ccc(Cl)c(N3C(=O)C=CC3=O)c2)cc1	-4	4	-1	88*	55*	3
COc1ccc(C(=O)CNc2ccccc2C#N)cc1	3	-2	8.3*	5	12	/
COc1ccc(Oc2nc(-c3ccccn3)nc3ccccc23)cc1	25	-3	0	52*	3	14
CCOc1ccc2nc(NC(=O)Nc3ccccc3)sc2c1	2	-1	2	7	-9	/
CC(C)c1ccc(-n2nnnc2SCc2nc(N)nc(N)n2)cc1	/	/	0	/	3	/
Cc1[nH]c(=O)[nH]c(=O)c1S(=O)(=O)Nc1ccc(Cl)c([N+](=O)[O-])c1	3	0	0	1	12	/
O=C(NC1CCCC1)C(c1ccc(F)cc1)N(Cc1ccc(F)cc1)C(=O)CCl (centres undefined)	-1	0	1	48*	-3	93*
COC(=O)C[C@H]1C[C@H]2c3cc(NC(=O)NC4CCCC4)ccc3O[C@H]2[C@@H](CO)O1	/	/	-1	/	0	/
SMILES	XBP1 UPR activ	Bfl-1 A1 inh	MC4R barr agon	CHOP UPR activ	MC4R antagonist	UPR CHOP confirm
C/C(=N\NC(=O)CNc1cccc(C(F)(F)F)c1)c1ccc(Br)cc1	2	0	8.3*	2	8	/
O=C(/C=C/Sc1ccccc1)c1ccccc1	-3	-2	-2	79*	-8	99*
Cc1ccc(S(=O)(=O)N2CCOCC2)cc1C(=O)O	-2	1	-1	2	0	/
CC(=O)N1C[C@H]2CON(C)[C@H]2C[C@H]1c1cccc(-c2ccc(C#N)cc2)c1	/	/	4	/	-6	/
C=CCn1c(SCC(=O)c2ccccc2)nnc1-c1cc2ccccc2o1	-1	0	2	0	0	/
CCOc1ncccc1C(=O)Nc1ncc(C)s1	4	0	-2	2	4	/
CCCOC(=O)c1ccc(Oc2cn[nH]c2-c2ccc(O)cc2O)cc1	-2	0	9.5*	-1	-4	/
Cc1ccc2c(C(=O)CCl)c(C)[nH]c2c1	-6	1	-3	479*	2	274*
CCN1C(=O)CSC1=Nc1ccc(C(=O)OC)cc1	/	/	-1	/	0	/
Cc1cccc(Cn2cc(/C=C/[N+](=O)[O-])c3ccccc32)c1	53*	1	1	50*	-8	218*
Cc1ccc(S(=O)(=O)CCC(=O)c2cccc([N+](=O)[O-])c2)cc1	-3	0	-3	1	31*	/
c1ccc(-c2nc(N3CCCCCC3)c3ccccc3n2)nc1	0	0	-2	82*	-2	31
O=C(COC(=O)Cc1ccc(Cl)c(Cl)c1)NCCc1ccccc1	/	/	0	/	4	/
CC(C)N1CCC(C)(C(=O)Nc2ccc(Cl)c(Cl)c2)C1 (centres undefined)	/	/	-2	/	-1	/
Cc1ccc(C(=O)CSc2nc(N)cc(=O)[nH]2)cc1C	-2	1	-1	/	-1	-1
COc1cc(/C=C2\COC/C(=C\c3ccc(O)c(OC)c3)C2=O)ccc1O	-6	0	8	140*	8	112*
COc1ccc(/C=C2\CN(Cc3ccccc3)C/C(=C\c3ccc(OC)c(O)c3)C2=O)cc1O	-8	1	-2	51*	-1	43*
Cc1ccc(/C=C/C(=O)NC2CCCCCCC2)o1	4	1	0	125*	-1	3

From PubChem BioAssay
